The source of these data is ChEMBL document CHEMBL1145694, “In vitro evaluation of antifungal properties of 8.O.4'-neolignans” (1997).

Converted amounts (≈) assume the structure as drawn. The source made the active and inactive calls. No cut-off for these calls is given here.

Assay [1] deals with Candida albicans. In words: Antifungal activity against Candida albicans ATCC 10231 up to 250 ug/mL by agar dilution method. Format: functional, organism-based. An outline of the steps:
(§1)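 Agar dilution in Saboureaud-chloramphenicol agar wells. Test agents from DMSO stocks were serially diluted twofold to final 0.10–250 µg/mL, with DMSO ≤2% final. Each well got 5 µL of yeast cell or spore suspension (spores at 10⁶ CFU/mL). Ketoconazole and amphotericin B served as positive controls, with a drug-free blank. Plates were held at 30 °C for 24, 48 or 72 h, set by control growth. MIC = lowest concentration with no visible growth.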
Background: In agar dilution, organisms are placed on agar that contains the substance at set levels.

The test system of assay [2] is Saccharomyces cerevisiae. In words: Antifungal activity against Saccharomyces cerevisiae ATCC 9763 up to 250 ug/mL by agar dilution method. Format: functional, organism-based. An outline of the steps:
as §1

In assay [3] the test system is Cryptococcus neoformans. In words: Antifungal activity against Cryptococcus neoformans ATCC 32264 up to 250 ug/mL by agar dilution method. Type of assay: functional, organism-based. An outline of the steps: as §1
The test system of assay [4] is Aspergillus niger. As to the kind of experiment: Antifungal activity against Aspergillus niger ATCC 9029 up to 250 ug/mL by agar dilution method. Type of assay: functional, organism-based. A digest of the protocol:
as §1

For assay [5], the system named is Aspergillus fumigatus. As to the kind of experiment: Antifungal activity against Aspergillus fumigatus ATCC 26934 up to 250 ug/mL by agar dilution method. Format: functional, organism-based. An outline of the steps: as §1
In assay [6] the test system is Aspergillus flavus. In words: Antifungal activity against Aspergillus flavus ATCC 9170 up to 250 ug/mL by agar dilution method. Format: functional, organism-based. An outline of the steps:
as §1

Assay [7] deals with Microsporum canis. In words: Antifungal activity against Microsporum canis C112 after 15 days by agar dilution method. Format: functional. The following applies: 360 h. An outline of the steps:
(§2)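 Dermatophytes were kept on Saboureaud dextrose agar slopes and subcultured every 15 days. Spore suspensions were set to 10⁶ CFU/mL, and 5 µL went into Saboureaud-chloramphenicol agar wells. Wells held twofold dilutions from DMSO stocks, final 0.10–250 µg/mL, DMSO ≤2%. Ketoconazole and amphotericin B were positive controls, with a drug-free blank. Incubation was at 30 °C for up to 15 days. MIC = lowest concentration with no visible growth.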

Assay [8] deals with Nannizzia gypsea. In words: Antifungal activity against Microsporum gypseum C115 after 15 days by agar dilution method. Type of assay: functional. The following applies: 360 h. An outline of the steps:
as §2

The test system of assay [9] is Trichophyton mentagrophytes. In words: Antifungal activity against Trichophyton mentagrophytes ATCC 9972 after 15 days by agar dilution method. Type of assay: functional. The following applies: ATCC 9972, 360 h. An outline of the steps: as §2
The test system of assay [10] is Trichophyton rubrum. In words: Antifungal activity against Trichophyton rubrum C113 after 15 days by agar dilution method. Type of assay: functional. Conditions: 360 h. A digest of the protocol:
as §2

In assay [11] the test system is Epidermophyton floccosum. In words: Antifungal activity against Epidermophyton floccosum C114 after 15 days by agar dilution method. Format: functional. Conditions: 360 h. A digest of the protocol:
as §2

The term MIC denotes the lowest concentration found to suppress growth. Turning to `C=CCc1cc(OC)c(OC(C)C(=O)c2ccc(OC)c(OC)c2)c(OC)c1` (racemic), the result in [1], in [2], in assay [3], in [4], in [5] and in [6] was inactive. The MIC in assay [7] is 250 µg/mL (≈ 647 µM); in [8], over 250 µg/mL; in assay [9] it was over 250 µg/mL; in assay [10] it was over 250 µg/mL; in [11], over 250 µg/mL.
Turning to `C=CCc1cc(OC)c(O[C@H](C)[C@@H](O)c2cc(OC)c(OC)c(OC)c2)c(OC)c1` (racemic) [RHAPHIDECURSINOL B], the result in assay [1], in [2], in assay [3], in [4], in [5] and in [6] was inactive. In addition, the MIC in [7] was determined as 50 µg/mL (≈ 119 µM); in assay [8], 150 µg/mL (≈ 358 µM); in [9], 50 µg/mL (≈ 119 µM); in assay [10], 25 µg/mL (≈ 59.7 µM); in assay [11], 50 µg/mL (≈ 119 µM).
On to `C/C=C/c1ccc(O[C@@H](C)[C@@H](O)c2ccc(OC)c(OC)c2)c(OC)c1` (racemic) [VIROLIN], for which the outcome in [1], in assay [2], in assay [3], in assay [4], in assay [5] and in assay [6] was inactive. Also, the MIC in assay [7] was 50 µg/mL (≈ 139 µM); in assay [8] it was over 250 µg/mL; in [9], over 250 µg/mL; in assay [10], over 250 µg/mL; in assay [11], 100 µg/mL (≈ 279 µM).
